# Test results: ChEMBL document CHEMBL1124493, “Synthesis and tumor uptake of 5-82Br- and 5-131I-labeled 5-halo-1-(2-fluoro-2-deoxy-beta-D-ribofuranosyl)uracils” (J Med Chem, 1989)
# Tests used:
# [1] = test system: Mus musculus; test: Biodistribution of intravenously injected [131I]-labeled compound in bone of BDF1 female mice bearing subcutaneous Lewis lung carcinoma after 8 hours; format: ADME, organism-based, Bone element; conditions: in vivo, iv
# Summary of the method: (§1)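 Female BDF1 mice bearing subcutaneous Lewis lung carcinoma received a single intravenous dose of 0.5-1.8 μg of the 131I-labeled nucleoside (55-110 kBq). They were sacrificed at set times, and tissues were weighed wet and γ-counted. Activity is expressed as percent of injected dose per gram of wet tissue, given as mean ± standard deviation for six animals.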
# [2] = test system: Mus musculus; test: Biodistribution of intravenously injected [131I]-labeled compound in blood of BDF1 female mice bearing subcutaneous Lewis lung carcinoma after 2 hours; format: ADME, organism-based; conditions: in vivo, iv; summary of the method: as §1
# [3] = test system: Mus musculus; test: Biodistribution of intravenously injected [131I]-labeled compound in heart of BDF1 female mice bearing subcutaneous Lewis lung carcinoma after 2 hours; format: ADME, organism-based; conditions: in vivo, iv; summary of the method: as §1
# [4] = test system: Mus musculus; test: Biodistribution of intravenously injected [131I]-labeled compound in heart of BDF1 female mice bearing subcutaneous Lewis lung carcinoma after 4 hours; format: ADME, organism-based; conditions: in vivo, iv; summary of the method: as §1
# [5] = test system: Mus musculus; test: Biodistribution of intravenously injected [131I]-labeled compound in heart of BDF1 female mice bearing subcutaneous Lewis lung carcinoma after 1 hours; format: ADME, organism-based; conditions: in vivo, iv; summary of the method: as §1
# [6] = test system: Mus musculus; test: Biodistribution of intravenously injected [131I]-labeled compound in kidney of BDF1 female mice bearing subcutaneous Lewis lung carcinoma after 2 hours; format: ADME, organism-based; conditions: in vivo, iv; summary of the method: as §1
# [7] = test system: Mus musculus; test: Biodistribution of intravenously injected [131I]-labeled compound in liver of BDF1 female mice bearing subcutaneous Lewis lung carcinoma after 8 hours; format: ADME, organism-based; conditions: in vivo, iv; summary of the method: as §1
# [8] = test system: Mus musculus; test: Biodistribution of intravenously injected [131I]-labeled compound in muscle of BDF1 female mice bearing subcutaneous Lewis lung carcinoma after 8 hours; format: ADME, organism-based, Muscle tissue; conditions: in vivo, iv
# Summary of the method: (§2)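 Female BDF1 mice with subcutaneous Lewis lung carcinoma given i.v. 0.5-1.8 μg of 131I-labeled nucleoside (55-110 kBq). Killed at set times. Tissues weighed wet and γ-counted. Radioactivity expressed as percent injected dose per gram wet tissue, mean ± SD of six animals.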
# [9] = test system: Mus musculus; test: Biodistribution of intravenously injected [131I]-labeled compound in skin of BDF1 female mice bearing subcutaneous Lewis lung carcinoma after 0.25 hours; format: ADME, organism-based, Zone of skin; conditions: in vivo, iv; summary of the method: as §2
# [10] = test system: Mus musculus; test: Biodistribution of intravenously injected [131I]-labeled compound in skin of BDF1 female mice bearing subcutaneous Lewis lung carcinoma after 4 hours; format: ADME, organism-based, Zone of skin; conditions: in vivo, iv; summary of the method: as §2
# [11] = test system: Mus musculus; test: Biodistribution of intravenously injected [131I]-labeled compound in spleen of BDF1 female mice bearing subcutaneous Lewis lung carcinoma after 2 hours; format: ADME, organism-based; conditions: in vivo, iv; summary of the method: as §2
# [12] = organism: Mus musculus; test: Urinary [131I]5-iodouracil observed in BDF1 female mice bearing lewis lung tumor after 2-3 h of injected [131I]-compound; format: functional, tissue-based; conditions: Urine
# [13] = organism: Mus musculus; test: Urinary [131I]5-iodouracil observed in BDF1 female mice bearing lewis lung tumor after 6-7 hr of injected [131I]-compound; format: functional, tissue-based; conditions: Urine
# [14] = organism: Mus musculus; test: Urinary iodide observed in BDF1 female mice bearing lewis lung tumor after 2-3 hr of injected [131I]-compound; format: functional, tissue-based; conditions: Urine
# [15] = test system: Mus musculus; test: Biodistribution of intravenously injected [131I]-labeled compound in tumor of BDF1 female mice bearing subcutaneous Lewis lung carcinoma after 8 hours; format: ADME, organism-based; conditions: in vivo, iv; summary of the method: as §2
# [16] = test system: Mus musculus; test: Biodistribution of intravenously injected [131I]-labeled compound in tumor of BDF1 female mice bearing subcutaneous Lewis lung carcinoma after 0.25 hours; format: ADME, organism-based; conditions: in vivo, iv; summary of the method: as §2
# [17] = test system: Mus musculus; test: Biodistribution of intravenously injected [131I]-labeled compound in skin of BDF1 female mice bearing subcutaneous Lewis lung carcinoma after 1 hours; format: ADME, organism-based, Zone of skin; conditions: in vivo, iv; summary of the method: as §2
# [18] = test system: Mus musculus; test: Biodistribution of intravenously injected [82Br]-labeled compound in tumor of BDF1 female mice bearing subcutaneous Lewis lung carcinoma after 0.25 hours; format: ADME, organism-based; conditions: in vivo, iv
# [19] = test system: Mus musculus; test: Biodistribution of intravenously injected [82Br]-labeled compound in tumor of BDF1 female mice bearing subcutaneous Lewis lung carcinoma after 4 hr; format: ADME, organism-based; conditions: in vivo, iv
# [20] = test system: Mus musculus; test: Biodistribution of intravenously injected [82Br]-labeled compound in spleen of BDF1 female mice bearing subcutaneous Lewis lung carcinoma after 24 hours; format: ADME, organism-based; conditions: in vivo, iv
# [21] = test system: Mus musculus; test: Biodistribution of intravenously injected [82Br]-labeled compound in bone of BDF1 female mice bearing subcutaneous Lewis lung carcinoma after 1 hours; format: ADME, organism-based, Bone element; conditions: in vivo, iv
# Summary of the method: (§3)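 82Br-labeled nucleoside given intravenously to female BDF1 mice bearing subcutaneous Lewis lung carcinoma, at 47-130 μg carrying 20-60 kBq. Mice sacrificed at each time point. Wet-weighed tissues γ-counted. Values are percent injected dose per gram wet tissue, mean ± SD, n = 6.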
# [22] = test system: Mus musculus; test: Biodistribution of intravenously injected [82Br]-labeled compound in gut of BDF1 female mice bearing subcutaneous Lewis lung carcinoma after 0.25 hours; format: ADME, organism-based; conditions: in vivo, iv; summary of the method: as §3
# [23] = test system: Mus musculus; test: Biodistribution of intravenously injected [82Br]-labeled compound in gut of BDF1 female mice bearing subcutaneous Lewis lung carcinoma after 0.50 hours; format: ADME, organism-based; conditions: in vivo, iv, 0.5 h; summary of the method: as §3
# [24] = test system: Mus musculus; test: Biodistribution of intravenously injected [82Br]-labeled compound in gut of BDF1 female mice bearing subcutaneous Lewis lung carcinoma after 1 hours; format: ADME, organism-based; conditions: in vivo, iv; summary of the method: as §3
# [25] = test system: Mus musculus; test: Biodistribution of intravenously injected [82Br]-labeled compound in heart of BDF1 female mice bearing subcutaneous Lewis lung carcinoma after 2 hours; format: ADME, organism-based; conditions: in vivo, iv
# Summary of the method: (§4)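 Female BDF1 mice with subcutaneous Lewis lung carcinoma given an iv injection of [82Br]-labelled nucleoside, 47-130 μg carrying 20-60 kBq 82Br. Tissues were excised, weighed wet and γ-counted. Values are percent injected dose per gram of wet tissue, mean ± standard deviation of six animals, with organ-to-tumour ratios derived.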
# [26] = test system: Mus musculus; test: Biodistribution of intravenously injected [82Br]-labeled compound in heart of BDF1 female mice bearing subcutaneous Lewis lung carcinoma after 8 hours; format: ADME, organism-based; conditions: in vivo, iv; summary of the method: as §4
# [27] = test system: Mus musculus; test: Biodistribution of intravenously injected [82Br]-labeled compound in kidney of BDF1 female mice bearing subcutaneous Lewis lung carcinoma after 4 hours; format: ADME, organism-based; conditions: in vivo, iv; summary of the method: as §4
# [28] = test system: Mus musculus; test: Biodistribution of intravenously injected [82Br]-labeled compound in liver of BDF1 female mice bearing subcutaneous Lewis lung carcinoma after 1 hours; format: ADME, organism-based; conditions: in vivo, iv; summary of the method: as §4
# [29] = test system: Mus musculus; test: Biodistribution of intravenously injected [82Br]-labeled compound in blood of BDF1 female mice bearing subcutaneous Lewis lung carcinoma after 0.50 hours; format: ADME, organism-based; conditions: in vivo, iv, 0.5 h; summary of the method: as §3
# [30] = test system: Mus musculus; test: Biodistribution of intravenously injected [82Br]-labeled compound in blood of BDF1 female mice bearing subcutaneous Lewis lung carcinoma after 24 hours; format: ADME, organism-based; conditions: in vivo, iv; summary of the method: as §3
# [31] = test system: Mus musculus; test: Biodistribution of intravenously injected [82Br]-labeled compound in lung of BDF1 female mice bearing subcutaneous Lewis lung carcinoma after 24 hours; format: ADME, organism-based; conditions: in vivo, iv; summary of the method: as §4
# [32] = test system: Mus musculus; test: Biodistribution of intravenously injected [82Br]-labeled compound in muscle of BDF1 female mice bearing subcutaneous Lewis lung carcinoma after 0.5 hours; format: ADME, organism-based, Muscle tissue; conditions: in vivo, iv; summary of the method: as §4
# [33] = test system: Mus musculus; test: Biodistribution of intravenously injected [82Br]-labeled compound in skin of BDF1 female mice bearing subcutaneous Lewis lung carcinoma after 4 hours; format: ADME, organism-based, Zone of skin; conditions: in vivo, iv; summary of the method: as §4
# [34] = test system: Mus musculus; test: Biodistribution of intravenously injected [82Br]-labeled compound in skin of BDF1 female mice bearing subcutaneous Lewis lung carcinoma after 8 hours; format: ADME, organism-based, Zone of skin; conditions: in vivo, iv; summary of the method: as §4
# [35] = test system: Mus musculus; test: Biodistribution of intravenously injected [82Br]-labeled compound in liver of BDF1 female mice bearing subcutaneous Lewis lung carcinoma after 2 hours; format: ADME, organism-based; conditions: in vivo, iv; summary of the method: as §4
# [36] = test system: Mus musculus; test: Biodistribution of intravenously injected [82Br]-labeled compound in lung of BDF1 female mice bearing subcutaneous Lewis lung carcinoma after 0.25 hours; format: ADME, organism-based; conditions: in vivo, iv; summary of the method: as §4
# [37] = test system: Mus musculus; test: Biodistribution of intravenously injected [82Br]-labeled compound in stomach of BDF1 female mice bearing subcutaneous Lewis lung carcinoma after 4 hours; format: ADME, organism-based; conditions: in vivo, iv
# [38] = test system: Mus musculus; test: Biodistribution of intravenously injected [82Br]-labeled compound in skin of BDF1 female mice bearing subcutaneous Lewis lung carcinoma after 0.25 hours; format: ADME, organism-based, Zone of skin; conditions: in vivo, iv; summary of the method: as §4
smiles,measurement,setting,value
O=c1[nH]c(=O)n([C@@H]2O[C@H](CO)[C@@H](O)[C@H]2F)cc1I,Injected dose/g,[1],0.7%
same,Injected dose/g,[2],8.9%
same,Injected dose/g,[3],5.7%
same,Injected dose/g,[4],3.5%
same,Injected dose/g,[5],5.8%
same,Injected dose/g,[6],8.5%
same,Injected dose/g,[7],1.4%
same,Injected dose/g,[8],0.7%
same,Injected dose/g,[9],5.2%
same,Injected dose/g,[10],3.5%
same,Injected dose/g,[11],1.8%
same,Radioactive constituents,[12],0%
same,Radioactive constituents,[13],0%
same,Radioactive constituents,[14],13.7%
same,Injected dose/g,[15],1.9%
same,Injected dose/g,[16],4.9%
same,Injected dose/g,[17],5%
O=c1[nH]c(=O)n([C@H]2O[C@@H](CO)[C@H](O)[C@H]2F)cc1Br,Injected dose/g,[18],1.39%
same,Injected dose/g,[19],0.37%
same,Injected dose/g,[20],0.24%
same,Injected dose/g,[21],0.26%
same,Injected dose/g,[22],1.19%
same,Injected dose/g,[23],0.72%
same,Injected dose/g,[24],0.42%
same,Injected dose/g,[25],0.48%
same,Injected dose/g,[26],0.45%
same,Injected dose/g,[27],0.48%
same,Injected dose/g,[28],0.34%
same,Injected dose/g,[29],1.36%
same,Injected dose/g,[30],0.51%
same,Injected dose/g,[31],0.35%
same,Injected dose/g,[32],0.4%
same,Injected dose/g,[33],0.31%
same,Injected dose/g,[34],0.34%
same,Injected dose/g,[35],0.32%
same,Injected dose/g,[36],1.7%
same,Injected dose/g,[37],0.4%
same,Injected dose/g,[38],1.39%
